Data as given in the array DNA melting data of Ke et al. (doi:10.1101/2024.01.08.574731).

Columns and labels:
[1] = folding enthalpy; higher = less favourable; fluorescence melt of hairpins on a sequencing array, two-state fit; conditions: sodium 0.088 M
How it was run: (§1)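 Library hairpins on a sequenced MiSeq flow cell carried annealed Cy3 and quencher oligos, and their Cy3 fluorescence was imaged in 50 mM Na-HEPES pH 8.0 with 25 mM NaCl, in 2.5 °C steps up to 60 °C. Signals were normalised to Cy3 before quenching and to control constructs. Melting temperature and folding enthalpy were obtained from bootstrapped two-state fits, combined by inverse-variance weighting across four replicates, and the fitted temperatures were then raised by 9.35 °C to match UV melts.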

[2] = melting temperature; fluorescence melt of hairpins on a sequencing array, two-state fit, raised by 9.35 °C to match UV melts; conditions: sodium 0.088 M
How it was run: as §1

| Sequence | folding enthalpy [1] | Tm [2] |
| --- | --- | --- |
| GCGCCCGGAAACGGACGC (((.(((....))).))) | -47 kcal/mol | 66.1 °C |
| GCGCCCGTGCGC ((((....)))) | -10.3 kcal/mol | 66.5 °C |
| GCGCCGCGAAAGCACCGC (((..((....))..))) | -16.7 kcal/mol | 46.2 °C |
| GCGCCGCGAAAGCTGAGC ((.(.((....)).).)) | -20 kcal/mol | 57.5 °C |
| GCGCCGGGAAACCGACGC (((.(((....))).))) | -46.8 kcal/mol | 60.9 °C |
| GCGCCTCGAAAGAGTCGC (((.(((....))).))) | -38.3 kcal/mol | 58.7 °C |
| GCGCCTGGAAACAAGCGC ((((.((....)).)))) | -41.6 kcal/mol | 52.8 °C |
| GCGCGACCGAAAGGTCGC (((..(((....)))))) | -5.08 kcal/mol | 68.5 °C |
| GCGCGAGGAAACCCACGC (((.(.(....).).))) | -20.3 kcal/mol | 40 °C |
| GCGCGAGGAAACTCGCAC (.(((((....))))).) | -11.4 kcal/mol | 49.4 °C |
| GCGCGAGGAAACTCGTGC ((.((((....)))).)) | -42.3 kcal/mol | 62.9 °C |
| GCGCGCGAAAGCGCTCGC ((((((....)))..))) | -10.5 kcal/mol | 59.4 °C |
| GCGCGCGAAAGCGGACGC ((((((....)))..))) | -16.5 kcal/mol | 64.9 °C |
| GCGCGGCGAAAGCAACGC (((..((....))..))) | -15.8 kcal/mol | 60 °C |
| GCGCGGCGAAAGCCTCGC (((.(((....))).))) | -26.2 kcal/mol | 66.7 °C |
| GCGCGTCGAAAGACACGC (((.(((....))).))) | -45.5 kcal/mol | 62.9 °C |
| GCGCGTGGAAACACGCAC (.(((((....))))).) | -9.64 kcal/mol | 54.7 °C |
| GCGCTAGGAAACCAGCGC (((((.(....).))))) | -45.4 kcal/mol | 57.3 °C |
| GCGCTCGAAAGAGAACGC ((((((....)))..))) | -30.8 kcal/mol | 50.4 °C |
| GCGCTCGAAAGAGCACGC ((((((....)))..))) | -16.7 kcal/mol | 60 °C |
| GCGCTCGAAAGAGTCGC ((((((....))).))) | -30.6 kcal/mol | 57.7 °C |
| GCGCTGCGAAAGCAAGGC ((..(((....)))..)) | -16 kcal/mol | 46.7 °C |
| GCGCTGCGAAAGCACGGC ((..(((....)))..)) | -15.1 kcal/mol | 51.5 °C |
| GCGCTGGGAAACTGGCGC ((((..(....)..)))) | -49.8 kcal/mol | 57.3 °C |
| GCGCTTCGAAAGAACCGC (((.(((....))).))) | -31.7 kcal/mol | 46.4 °C |

| Sequence | folding enthalpy [1] | Tm [2] |
| --- | --- | --- |
| GCGCTTGGAAACAAACGC (((.(((....))).))) | -34.1 kcal/mol | 48 °C |
| GCGGAAACCGC ((((...)))) | -23 kcal/mol | 52.9 °C |
| GCGGAAACGAAAGTTCGC (((..(((....)))))) | -27.5 kcal/mol | 48.8 °C |
| GCGGAAGCGAAAGCTCGC (((..(((....)))))) | -31.5 kcal/mol | 52.1 °C |
| GCGGAAGGCCGC ((((....)))) | -21.7 kcal/mol | 53.1 °C |
| GCGGAATTCCGC ((((....)))) | -36.5 kcal/mol | 56.3 °C |
| GCGGACAACCGC ((((....)))) | -19.5 kcal/mol | 53.1 °C |
| GCGGACACCCGC ((((....)))) | -20.9 kcal/mol | 53.5 °C |
| GCGGACAGCCGC ((((....)))) | -17.4 kcal/mol | 53.8 °C |
| GCGGACCCCGC ((((...)))) | -20.9 kcal/mol | 54.4 °C |
| GCGGACCGCCGC ((((....)))) | -19.1 kcal/mol | 55.8 °C |
| GCGGACCTCCGC ((((....)))) | -27.4 kcal/mol | 55.9 °C |
| GCGGACGAAAGTCCCCGC ((((((....)))..))) | -12.7 kcal/mol | 45.8 °C |
| GCGGACGAAAGTCGGCGC ((((((....)))..))) | -26.7 kcal/mol | 68 °C |
| GCGGACGAAAGTCGTCGC ((((((....)))..))) | -22.8 kcal/mol | 52.6 °C |
| GCGGACGAAAGTCTACGC ((((((....)))..))) | -28.8 kcal/mol | 52.2 °C |
| GCGGACGGAAACACCCGC ((((..(....)..)))) | -26.9 kcal/mol | 41.9 °C |
| GCGGACGGAAACGCCCGC ((((.((....)).)))) | -36.7 kcal/mol | 67.8 °C |
| GCGGACGGAAACGTCCAC (.(((((....))))).) | -12.2 kcal/mol | 51.1 °C |
| GCGGACGTCCGC ((((....)))) | -53.7 kcal/mol | 60.8 °C |
| GCGGACTTCCGC ((((....)))) | -23.2 kcal/mol | 57.4 °C |
| GCGGAGCCCCGC ((((....)))) | -10.7 kcal/mol | 55.8 °C |
| GCGGAGCCCGC ((((...)))) | -11.3 kcal/mol | 49.4 °C |
| GCGGAGCGAAAGCAGCGC (((..((....))..))) | -17.1 kcal/mol | 58 °C |
| GCGGAGCGAAAGCCCTGC ((.(.((....)).).)) | -10.6 kcal/mol | 43.7 °C |

| Sequence | folding enthalpy [1] | Tm [2] |
| --- | --- | --- |
| GCGGAGCGAAAGCTAGGC ((..(((....)))..)) | -9.5 kcal/mol | 41.9 °C |
| GCGGAGCGAAAGCTTAGC ((..(((....)))..)) | -14.1 kcal/mol | 52.3 °C |
| GCGGAGGGAAACTTCCGC (((((.(....).))))) | -35.4 kcal/mol | 57.9 °C |
| GCGGAGTGCCGC ((((....)))) | -13.7 kcal/mol | 57.1 °C |
| GCGGATACCGC ((((...)))) | -25.8 kcal/mol | 57.1 °C |
| GCGGATACGAAAGTACGC (((..(((....)))))) | -27 kcal/mol | 49.4 °C |
| GCGGATGACCGC ((((....)))) | -21.6 kcal/mol | 54.8 °C |
| GCGGATTACCGC ((((....)))) | -20 kcal/mol | 54.9 °C |
| GCGGATTCCCGC ((((....)))) | -20.8 kcal/mol | 55 °C |
| GCGGCACCCCGC ((((....)))) | -24.8 kcal/mol | 53.8 °C |
| GCGGCAGCGAAAGCTCGC (((..(((....)))))) | -11.7 kcal/mol | 51.5 °C |
| GCGGCAGGAAACCACCGC ((((..(....)..)))) | -25.9 kcal/mol | 45.2 °C |
| GCGGCAGGAAACTGCCAC (.(((((....))))).) | -10.8 kcal/mol | 54.6 °C |
| GCGGCAGGAAACTGCTGC ((.((((....)))).)) | -43.2 kcal/mol | 62.9 °C |
| GCGGCCACCGC ((((...)))) | -19.6 kcal/mol | 59.5 °C |
| GCGGCCCACCGC ((((....)))) | -19.6 kcal/mol | 60 °C |
| GCGGCCGAAAGGCCCCGC ((((((....)))..))) | -10.3 kcal/mol | 48.1 °C |
| GCGGCCGAAAGGCTTCGC ((((((....)))..))) | -17.1 kcal/mol | 53.5 °C |
| GCGGCCGCGAAAGCGCGC (((..(((....)))))) | -11.6 kcal/mol | 59.5 °C |
| GCGGCCGGAAACGGCCAC (.(((((....))))).) | -9.59 kcal/mol | 53 °C |
| GCGGCCTCCCGC ((((....)))) | -22.3 kcal/mol | 56.3 °C |
| GCGGCGCGAAAGCGTAGC ((..(((....)))..)) | -26.1 kcal/mol | 65.8 °C |
| GCGGCGCGAAAGCTGCGC (((..((....))..))) | -26.1 kcal/mol | 63.3 °C |
| GCGGCGGTCCGC ((((....)))) | -17.6 kcal/mol | 58.7 °C |
| GCGGCGTACCGC ((((....)))) | -17.2 kcal/mol | 64.7 °C |

| Sequence | folding enthalpy [1] | Tm [2] |
| --- | --- | --- |
| GCGGCGTCGAAAGACCGC (((..(((....)))))) | -27.5 kcal/mol | 54.6 °C |
| GCGGCTAACCGC ((((....)))) | -26.2 kcal/mol | 56.5 °C |
| GCGGCTATCCGC ((((....)))) | -20.1 kcal/mol | 61.2 °C |
| GCGGCTCCCCGC ((((....)))) | -22.1 kcal/mol | 54.8 °C |
| GCGGCTCGAAAGAGCGC (((.(((....)))))) | -20.1 kcal/mol | 68.8 °C |
| GCGGCTGGAAACGGCTGC ((.((.(....).)).)) | -38.5 kcal/mol | 53 °C |
| GCGGCTGGAAACGGTCGC (((.(.(....).).))) | -43.2 kcal/mol | 54 °C |
| GCGGCTGTCCGC ((((....)))) | -28.3 kcal/mol | 57.9 °C |
| GCGGCTTACCGC ((((....)))) | -26.1 kcal/mol | 61.2 °C |
| GCGGGACCCCGC ((((....)))) | -26 kcal/mol | 67.8 °C |
| GCGGGAGACCGC ((((....)))) | -14.4 kcal/mol | 66.3 °C |
| GCGGGATCCGC ((((...)))) | -17.1 kcal/mol | 59.2 °C |
| GCGGGCCCGAAAGGGCGC (((..(((....)))))) | -8.34 kcal/mol | 58 °C |
| GCGGGCCGCCGC ((((....)))) | -15.5 kcal/mol | 61.5 °C |
| GCGGGCGAAAGCCGCCGC ((((((....)))..))) | -11.3 kcal/mol | 61.7 °C |
| GCGGGCGAAAGCCGTCGC ((((((....)))..))) | -17.3 kcal/mol | 54.5 °C |
| GCGGGCGGCCGC ((((....)))) | -42 kcal/mol | 59.1 °C |
| GCGGGCGTCCGC ((((....)))) | -23.6 kcal/mol | 58.6 °C |
| GCGGGCTCGAAAGAGCGC (((..(((....)))))) | -10.2 kcal/mol | 55 °C |
| GCGGGGATCCGC ((((....)))) | -19.9 kcal/mol | 68.9 °C |
| GCGGGGCGAAAGCACAGC ((.(.((....)).).)) | -31.8 kcal/mol | 65.4 °C |
| GCGGGGCGAAAGCCAAGC ((..(((....)))..)) | -27.7 kcal/mol | 65 °C |
